Tests used:
[1] = tested on: SR Ca^2+ overload related tachyarrhythmias in CPVT; details: cited from earlier work
cardiac tissue = assay: Cardiac immunohistochemistry with OpiCa1 polyclonal antibody; format: in vivo; details: mice, 12 h, self-prepared OpiCa1 polyclonal antibody, n = 6; in words
[2] = Plasma OpiCa1 concentration in vivo by ELISA; details: mice, injection of free OpiCa1 5 mg/kg
H9C2 cells = assay: Flow cytometry, Annexin V-FITC / propidium iodide apoptosis; format: cell-based, rat; details: 100 μM OpiCa1, 12 h, Annexin V-FITC/PI flow cytometry
ICR mice [3] = assay: Blood biochemical examinations; format: in vivo; details: i.v. 5 mg/kg OpiCa1 equivalent, 12 h, n = 6
Outline: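 Blood was drawn from the inner canthus into anticoagulant tubes 12 h after dosing and assayed for ALT, AST, CK, CK-MB, LDH, creatinine and uric acid. Data are mean ± SD; two-group comparisons used two-tailed Mann-Whitney tests.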

ICR mice [4] = assay: H&E staining pathological examination of heart; format: in vivo; details: 12 h after intravenous injection, n = 6
Outline: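 Twelve hours after intravenous dosing (test compound at 5 mg/kg peptide equivalent, free peptide, empty carrier or control; n = 6), heart tissue was fixed in 4 % paraformaldehyde. It then underwent routine hematoxylin-eosin staining for histopathological examination.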

RyRs = details: read-out: affinity between OpiCa1 and RyRs; cited from earlier work

Substance	antagonism of SR Ca^2+ overload related tachyarrhythmias [1]	distribution in cardiac tissue by immunohistochemistry (cardiac tissue)	time to complete disappearance from plasma [2]	proportion of apoptotic cells (H9C2 cells)	cardiac function (CK, CK-MB, and LDH) (ICR mice [3])	liver function (ALT and AST) (ICR mice [3])	renal function (Crea and UA) (ICR mice [3])	pathological examination of heart (H&E) (ICR mice [4])	Kd (RyRs)
Imperacalcin	can antagonize SR Ca^2+ overload related tachyarrhythmias such as PVCs and non-sustained BVTs in CPVT	–	–	–	–	–	–	–	–
Opicalcin1 [OpiCa1]	–	significantly distributed in cardiac tissue	≤ 48 h	about 1.5%	no significant differences	no significant differences	no significant differences	clear myocardial fibers and stripes	~0.3 nM

— article PMC10682124 (Materials Today Bio, 2023)
